Reference: ChEMBL document CHEMBL4513216, “Probing the Open Global Health Chemical Diversity Library for Multistage-Active Starting Points for Next-Generation Antimalarials” (ACS Infect Dis, 2020)

Assay: Toxicity liver stage against HepG2, at 10uM
Type: cell-based
Parameters: test concentration 10 uM, cell line HepG2-A16-CD81EGFP
Settings: human, HepG2-A16-CD81EGFP cells; read-out: INHIBITION
Summary of the method: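 Uninfected HepG2-A16-CD81EGFP cells, 3 × 10^3 per well, 1536-well, plated on prespotted compound at 10 μM final, parasite-free screening media added to match infected plates; puromycin 10 μM positive, DMSO 0.5% negative; run in parallel with 48 h PbLuc assay at 37 °C, 5% CO2; viability by CellTiter-Glo luminescence, normalized to controls.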

| Structure (SMILES) | cytotoxicity at 10 µM [%] |
| --- | --- |
| Cc1csc2ncc(-c3ccnc(N4CCC[C@H](C(N)=O)C4)n3)c(=O)n12 | -13.3 |
| CC(C)[C@@H]1CN(C2CCN(Cc3ccccc3)CC2)C[C@H]1NS(C)(=O)=O | -10.7 |
| O=C(NCc1ccco1)N1CCC(n2cc(-c3ccccn3)nn2)CC1 | 16.9 |
| Cc1ccc(-c2cc(C(=O)NCCCc3csc(N)n3)[nH]n2)o1 | 79.5 |
| COCCN(CCOC)c1nc2c(s1)c(C)nn2C | -40.5 |
| O=C(O)[C@@H]1CN(C(=O)c2ccc(F)c(F)c2)C[C@H]1c1cccc(F)c1 | -113 |
| CCN(CCn1cccn1)C(=O)CN1C(=O)OC[C@@H]1C(C)C | 1.97 |
| COc1ccc(-c2nccn2C[C@@H]2CCCN3CCCC[C@H]23)cc1 | 4.71 |
| CC(C)C1CN(S(=O)(=O)N2CCCC2)CCCN1Cc1ccc(F)cc1 (stereo not given) | 7.2 |
| CCC(CC)NCC(c1ccccn1)N1CCOCC1 (stereo not given) | -44.8 |
| CC(C)CN1CCc2[nH]cnc2C12CCN(C(=O)c1ccnn1C)CC2 | -4.77 |
| O=C(O)COc1ccc(Cl)cc1CN1CCC2(CCOCC2)CC1 | -6.55 |
| CN1CCN(CCCNCc2cc(O)c3cc(F)ccc3n2)CC1 | -45.4 |
| CCc1nccn1CCCNc1nccc(-c2c(C)nn(C)c2C)n1 | 2.96 |
| CCC[C@@H]1CN(Cc2cc(C#N)n(C)c2C)C[C@H]1NS(C)(=O)=O | -132 |
| Cc1cc(C(=O)N(C)CCCn2cccn2)nc(N)n1 | -7.04 |
| Cc1nnc(CN2C[C@H](NC(=O)CC3CCCC3)[C@@H](C3CC3)C2)s1 | -42.4 |
| CCCOCCN1CCC2(CC1)CC(=O)N(Cc1cc(F)cc(F)c1)C2 | 2.71 |
| Cc1cc(CN(C)C(=O)CN2CC3(CCNCC3)OC2=O)n(C)n1 | 9.81 |
| COc1cccc2c1OCC(C(=O)NCCc1nnc(C)s1)C2 (stereo not given) | -42.1 |
| Cc1cc(C(=O)NCCC(C)C)ccc1NS(C)(=O)=O | 7.04 |
| CN(C)S(=O)(=O)c1csc(C(=O)N2CCSCC2)c1 | -51.6 |
| COc1cccc(SCC(=O)N2CCC(N3CCCC(O)C3)CC2)c1 (stereo not given) | -18.7 |
| COCCN(CC1CC1)c1nc(CCN)nc2sc(C)c(C)c12 | 0.956 |
| COc1ncccc1C(=O)N1CCCC1c1nc(-c2ccccc2)no1 (stereo not given) | 1.75 |
| CC(=O)c1c(C)nn(CC(=O)N2CCCC2c2ccc(C(N)=O)s2)c1C (stereo not given) | 1.16 |
| COc1cccc(C(=O)N2CCCC(C(=O)CCc3ccccc3)C2)c1 (stereo not given) | -20 |
| CC(C)c1cc(NCC(C)N2CCCC2)n2nccc2n1 (stereo not given) | -12.4 |

| Structure (SMILES) | cytotoxicity at 10 µM [%] |
| --- | --- |
| CSCC(=O)N1CCC2(CC1)c1ccccc1CC2O (stereo not given) | -19.8 |
| CN1CCC(Oc2ccc(NC(=O)c3cccc(Cl)c3)cc2)CC1 | -8.45 |
| COc1ccc(CNc2cnn(CC(F)F)c2)cc1 | -7.47 |
| Cc1cccc(NC(=O)c2[nH]nc(C(C)C)c2Br)n1 | -2.95 |
| CCc1cccc(N2CCC(NC(=O)C3CCC3)CC2)c1 | 3.6 |
| COc1ccc(OCCCNCCn2cccn2)cc1 | -20 |
| CCc1n[nH]c(C2CN(Cc3nc(C4CC4)no3)CCO2)n1 (stereo not given) | -10.8 |
| Cc1cc(C)n(CCC(=O)N2CCCC(n3cncn3)C2)n1 (stereo not given) | -5.05 |
| CC(=O)N(Cc1noc(C)n1)C1CCN(Cc2ccon2)C1 (stereo not given) | 4.74 |
| CC1(C)CC(N(Cc2ccccc2)Cc2cccnc2)CC(C)(C)N1 | 2.67 |
| Cc1cccc(N2CC[C@H]3[C@H](CO[C@@H]3CN(C)Cc3ccco3)C2)n1 | 13.8 |
| CCOC(=O)[C@]12CCCN(Cc3cccs3)C[C@H]1CN(C(C)C)C2 | 12.2 |
| c1ccc(N2CC[C@@H]3CN(Cc4ccncc4)CCO[C@@H]3C2)cc1 | 9.49 |
| CC(=O)c1ccc(NC(=O)c2ccc3c(c2)C2(CCCCC2)CN3)cc1 | -108 |
| Cc1ccc2c(n1)N(Cc1cccnc1)CCN(C1CCOCC1)C2 | -71.6 |
| COc1cccc(CN(Cc2ccco2)Cc2cnc(C)n2C)c1 | 3.65 |
| CS(=O)(=O)NC[C@]12COC[C@H]1CN(CCc1ccccc1)C2 | 12.3 |
| C1CCC(CO[C@@H]2CC[C@H]3[C@H]2OCCN3CC2CCOCC2)C1 | 11.4 |
| Cc1cc(-c2cnc(N3CCCC(C)C3)nc2-c2cccnc2C)on1 (stereo not given) | 7.85 |
| O=C(c1cscn1)N1CCCC2(CCN2Cc2cccc(F)c2)C1 (stereo not given) | -112 |
| c1cncc(CN2CCCn3nnc(COCC4CC4)c3C2)c1 | -110 |
| COCc1n[nH]c2c1CN(Cc1cccs1)C2 | 3.3 |
| O=C(c1cccc(Cl)c1)N1CC[C@H]2[C@H]1CCN2CC1CC1 | -75 |
| CN1CCN(S(=O)(=O)c2cccc(F)c2)Cc2cccnc21 | -110 |
| CCOCc1nn(CC2CC2)c2c1CN(Cc1cccs1)CC2 | -108 |
| Cc1cccc(C(=O)N2CC[C@@H]3[C@H]2CCC(=O)N3c2ccccc2)n1 | -94.8 |
| Cc1cc(CN2C[C@@H]3CC[C@H]2CN(C2Cc4ccccc4C2)C3)on1 | 1.58 |
